Measurements taken from ChEMBL document CHEMBL3407388, “Synthesis, anticancer activity and molecular docking studies on a series of heterocyclic trans-cyanocombretastatin analogues as antitubulin agents” (2015).

Tests used:
Type in all cases: functional
[1] = Cytotoxicity against human Hs578T cells assessed as growth inhibition after 48 hrs by SRB assay; conditions: Hs-578T
Outline: (§1)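 NCI 60-cell panel; compounds passing a single-dose screen (10−5 M, 48 h) were tested at five 10-fold dilutions (10−4 to 10−8 M) with 48 h drug exposure. GI50 is the molar concentration giving 50% reduction in net cell growth relative to cell numbers on day 0.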

[2] = test system: KM12; experiment: Cytotoxicity against human KM12 cells assessed as growth inhibition after 48 hrs by SRB assay; conditions: KM12, 48 h; outline: as §1
[3] = test system: NCI-H460; experiment: Cytotoxicity against human NCI-H460 cells assessed as growth inhibition after 48 hrs by SRB assay; conditions: NCI-H460, 48 h; outline: as §1
[4] = Cytotoxicity against human UACC62 cells assessed as growth inhibition after 48 hrs by SRB assay; conditions: UACC-62, 48 h
[5] = test system: RPMI-8226; experiment: Cytotoxicity against human RPMI8226 cells assessed as growth inhibition after 48 hrs by SRB assay; conditions: RPMI-8226, 48 h; outline: as §1
[6] = Cytotoxicity against human PC3 cells assessed as growth inhibition after 48 hrs by SRB assay; conditions: PC-3, 48 h; outline: as §1
[7] = test system: DU-145; experiment: Cytotoxicity against human DU145 cells assessed as growth inhibition after 48 hrs by SRB assay; conditions: DU-145, 48 h; outline: as §1
[8] = test system: RXF 393; experiment: Cytotoxicity against human RXF393 cells assessed as growth inhibition after 48 hrs by SRB assay; conditions: RXF 393, 48 h; outline: as §1
[9] = test system: SF-268; experiment: Cytotoxicity against human SF268 cells assessed as growth inhibition after 48 hrs by SRB assay; conditions: SF-268, 48 h; outline: as §1
[10] = test system: TK-10; experiment: Cytotoxicity against human TK10 cells assessed as growth inhibition after 48 hrs by SRB assay; conditions: TK-10, 48 h
[11] = Cytotoxicity against human OVCAR3 cells assessed as growth inhibition after 48 hrs by SRB assay; conditions: OVCAR-3, 48 h; outline: as §1
[12] = test system: SK-MEL-5; experiment: Cytotoxicity against human SK-MEL-5 cells assessed as growth inhibition after 48 hrs by SRB assay; conditions: SK-MEL-5, 48 h; outline: as §1
[13] = test system: 786-0; experiment: Cytotoxicity against human 786-0 cells assessed as growth inhibition after 48 hrs by SRB assay; conditions: 786-0, 48 h; outline: as §1
[14] = Cytotoxicity against human OVCAR4 cells assessed as growth inhibition after 48 hrs by SRB assay; conditions: OVCAR-4, 48 h; outline: as §1
[15] = test system: BT-549; experiment: Cytotoxicity against human BT549 cells assessed as growth inhibition after 48 hrs by SRB assay; conditions: BT-549, 48 h; outline: as §1
[16] = test system: MDA-MB-435; experiment: Cytotoxicity against human MDA-MB-435 cells assessed as growth inhibition after 48 hrs by SRB assay; conditions: MDA-MB-435, 48 h; outline: as §1
[17] = test system: MOLT-4; experiment: Cytotoxicity against human MOLT4 cells assessed as growth inhibition after 48 hrs by SRB assay; conditions: MOLT-4, 48 h; outline: as §1
[18] = Cytotoxicity against human HCT116 cells assessed as growth inhibition after 48 hrs by SRB assay; conditions: HCT-116, 48 h; outline: as §1
[19] = test system: U-251; experiment: Cytotoxicity against human U251 cells assessed as growth inhibition after 48 hrs by SRB assay; conditions: U-251, 48 h
[20] = Cytotoxicity against human HCT15 cells assessed as growth inhibition after 48 hrs by SRB assay; conditions: HCT-15, 48 h; outline: as §1
[21] = test system: MDA-MB-231; experiment: Cytotoxicity against human MDA-MB-231 cells assessed as growth inhibition after 48 hrs by SRB assay; conditions: MDA-MB-231, 48 h; outline: as §1
[22] = test system: HL-60(TB); experiment: Cytotoxicity against human HL-60(TB) cells assessed as growth inhibition after 48 hrs by SRB assay; conditions: HL-60, 48 h
Outline: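 NCI 60-cell panel, leukemia subpanel. Five-dose screen at 10-fold dilutions from 10−4 to 10−8 M with 48 h drug exposure. GI50 is the molar concentration giving 50% reduction in net cell growth compared with cell numbers on day 0.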

[23] = test system: NCI-H226; experiment: Cytotoxicity against human NCI-H226 cells assessed as growth inhibition after 48 hrs by SRB assay; conditions: NCI-H226, 48 h; outline: as §1
[24] = test system: K562; experiment: Cytotoxicity against human K562 cells assessed as growth inhibition after 48 hrs by SRB assay; conditions: K562, 48 h; outline: as §1
[25] = Cytotoxicity against human OVCAR8 cells assessed as growth inhibition after 48 hrs by SRB assay; conditions: OVCAR-8, 48 h; outline: as §1
[26] = test system: CAKI-1; experiment: Cytotoxicity against human Caki1 cells assessed as growth inhibition after 48 hrs by SRB assay; conditions: CAKI-1, 48 h; outline: as §1
[27] = Cytotoxicity against human OVCAR5 cells assessed as growth inhibition after 48 hrs by SRB assay; conditions: OVCAR-5, 48 h; outline: as §1
[28] = test system: SNB-75; experiment: Cytotoxicity against human SNB75 cells assessed as growth inhibition after 48 hrs by SRB assay; conditions: SNB-75, 48 h
[29] = test system: COLO 205; experiment: Cytotoxicity against human COLO205 cells assessed as growth inhibition after 48 hrs by SRB assay; conditions: COLO 205, 48 h; outline: as §1
[30] = test system: SN12C; experiment: Cytotoxicity against human SN12C cells assessed as growth inhibition after 48 hrs by SRB assay; outline: as §1
[31] = test system: MCF7; experiment: Cytotoxicity against human MCF7 cells assessed as growth inhibition after 48 hrs by SRB assay; conditions: MCF7, 48 h; outline: as §1
[32] = test system: HCC 2998; experiment: Cytotoxicity against human HCC2998 cells assessed as growth inhibition after 48 hrs by SRB assay; conditions: HCC 2998, 48 h; outline: as §1
[33] = test system: M14; experiment: Cytotoxicity against human M14 cells assessed as growth inhibition after 48 hrs by SRB assay; conditions: M14, 48 h; outline: as §1
[34] = test system: HT-29; experiment: Cytotoxicity against human HT-29 cells assessed as growth inhibition after 48 hrs by SRB assay; conditions: HT-29, 48 h; outline: as §1
[35] = test system: SNB-19; experiment: Cytotoxicity against human SNB19 cells assessed as growth inhibition after 48 hrs by SRB assay; conditions: SNB-19, 48 h; outline: as §1
[36] = Cytotoxicity against human NCI-ADR-RES cells assessed as growth inhibition after 48 hrs by SRB assay; outline: as §1
[37] = test system: SW-620; experiment: Cytotoxicity against human SW620 cells assessed as growth inhibition after 48 hrs by SRB assay; conditions: SW-620, 48 h
[38] = Cytotoxicity against human UO31 cells assessed as growth inhibition after 48 hrs by SRB assay; conditions: UO-31, 48 h
[39] = test system: A498; experiment: Cytotoxicity against human A498 cells assessed as growth inhibition after 48 hrs by SRB assay; conditions: A498, 48 h; outline: as §1
[40] = test system: SK-OV-3; experiment: Cytotoxicity against human SKOV3 cells assessed as growth inhibition after 48 hrs by SRB assay; conditions: SK-OV-3, 48 h; outline: as §1
[41] = test system: LOX IMVI; experiment: Cytotoxicity against human LOXIMVI cells assessed as growth inhibition after 48 hrs by SRB assay; outline: as §1
[42] = test system: SF-295; experiment: Cytotoxicity against human SF295 cells assessed as growth inhibition after 48 hrs by SRB assay; conditions: SF-295, 48 h; outline: as §1
[43] = test system: IGROV-1; experiment: Cytotoxicity against human IGROV1 cells assessed as growth inhibition after 48 hrs by SRB assay; conditions: IGROV-1, 48 h; outline: as §1

Compound `COc1cc(OC)cc(/C(C#N)=C/c2c[nH]c3ccccc23)c1` has a GI50 [1] of 611 nM, a GI50 [2] of 40 nM and a GI50 [3] of 39 nM. For the same compound, the GI50 [4] was 49 nM, the GI50 [5] was 65 nM and the GI50 [6] was 75 nM. It also gave a GI50 [7] of 130 nM, a GI50 [8] of 83 nM and a GI50 [9] of 78 nM. It also gave a GI50 [10] of 10300 nM, a GI50 [11] of 31 nM and a GI50 [12] of 48 nM. It also gave a GI50 [13] of 77 nM, a GI50 [14] of 3520 nM and a GI50 [15] of 49 nM. For the same compound, the GI50 [16] was 20 nM, the GI50 [17] was 49 nM and the GI50 [18] was 42 nM. For the same compound, the GI50 [19] was 45 nM, the GI50 [20] was 53 nM and the GI50 [21] was 644 nM. For the same compound, the GI50 [22] was 31 nM, the GI50 [23] was 8180 nM and the GI50 [24] was 43 nM. It also gave a GI50 [25] of 103 nM, a GI50 [26] of 35 nM and a GI50 [27] of 197 nM. For the same compound, the GI50 [28] was 34 nM, the GI50 [29] was 47 nM and the GI50 [30] was 77 nM. For the same compound, the GI50 [31] was 41 nM, the GI50 [32] was 207 nM and the GI50 [33] was 42 nM. The GI50 [34] was 38 nM, the GI50 [35] was 62 nM and the GI50 [36] was 33 nM. It also gave a GI50 [37] of 44 nM, a GI50 [38] of 663 nM and a GI50 [39] of 35 nM. The GI50 [40] was 117 nM, the GI50 [41] was 78 nM and the GI50 [42] was 45 nM. It also gave a GI50 [43] of 347 nM.
`COc1ccc(/C(C#N)=C/c2c[nH]c3ccccc23)cc1OC` gave a GI50 [1] of 12900 nM, a GI50 [2] of 4040 nM and a GI50 [3] of 4510 nM. For the same compound, the GI50 [4] was 6980 nM, the GI50 [5] was 3960 nM and the GI50 [6] was 7850 nM. For the same compound, the GI50 [7] was 22600 nM, the GI50 [8] was 4480 nM and the GI50 [9] was 18900 nM. The GI50 [10] was 13200 nM, the GI50 [11] was 5680 nM and the GI50 [12] was 4270 nM. It also gave a GI50 [13] of 14100 nM, a GI50 [14] of 22100 nM and a GI50 [15] of 5380 nM. It also gave a GI50 [16] of 3950 nM, a GI50 [17] of 3990 nM and a GI50 [18] of 35500 nM. For the same compound, the GI50 [19] was 4970 nM, the GI50 [20] was 3700 nM and the GI50 [21] was 7180 nM. It also gave a GI50 [22] of 4570 nM, a GI50 [23] of 20900 nM and a GI50 [24] of 1650 nM. The GI50 [25] was 7380 nM, the GI50 [26] was 4340 nM and the GI50 [27] was over 100000 nM. For the same compound, the GI50 [28] was 6040 nM, the GI50 [29] was 5310 nM and the GI50 [30] was 8100 nM. It also gave a GI50 [31] of 3100 nM, a GI50 [32] of 12600 nM and a GI50 [33] of 3750 nM. For the same compound, the GI50 [34] was 3320 nM, the GI50 [35] was 24200 nM and the GI50 [36] was 1700 nM. It also gave a GI50 [37] of 3530 nM, a GI50 [38] of 14300 nM and a GI50 [39] of 3360 nM. For the same compound, the GI50 [40] was 11900 nM, the GI50 [41] was 5320 nM and the GI50 [42] was 4920 nM. It also gave a GI50 [43] of 21000 nM.
Compound `COc1cc(/C(C#N)=C/c2nc3ccccc3s2)cc(OC)c1OC` has a GI50 [1] of 1290 nM, a GI50 [2] of 278 nM and a GI50 [3] of 336 nM. It also gave a GI50 [4] of 52 nM, a GI50 [5] of 237 nM and a GI50 [6] of 341 nM. The GI50 [7] was 333 nM, the GI50 [8] was 148 nM and the GI50 [9] was 1030 nM. For the same compound, the GI50 [10] was 63 nM, the GI50 [11] was 31 nM and the GI50 [12] was 100 nM. For the same compound, the GI50 [13] was 1060 nM, the GI50 [14] was 3860 nM and the GI50 [15] was 12200 nM. For the same compound, the GI50 [16] was 21 nM, the GI50 [17] was 9200 nM and the GI50 [18] was 52 nM. It also gave a GI50 [19] of 1650 nM, a GI50 [20] of 45 nM and a GI50 [21] of 992 nM. For the same compound, the GI50 [22] was 66 nM, the GI50 [23] was 844 nM and the GI50 [24] was 51 nM. It also gave a GI50 [25] of 438 nM, a GI50 [26] of 47 nM and a GI50 [27] of 347 nM. The GI50 [28] was 145 nM, the GI50 [29] was 36 nM and the GI50 [30] was 515 nM. For the same compound, the GI50 [31] was 34 nM, the GI50 [32] was 297 nM and the GI50 [33] was 193 nM. The GI50 [34] was 37 nM, the GI50 [35] was 2490 nM and the GI50 [36] was 59 nM. It also gave a GI50 [37] of 38 nM, a GI50 [38] of 83 nM and a GI50 [39] of 198 nM. For the same compound, the GI50 [40] was 626 nM, the GI50 [41] was 73 nM and the GI50 [42] was 508 nM. The GI50 [43] was 1270 nM.
